The text below walks through data of the array DNA melting data of Ke et al. (doi:10.1101/2024.01.08.574731).

A short description of series [1]: melting temperature; fluorescence melt of hairpins on a sequencing array, two-state fit, raised by 9.35 °C to match UV melts. To be noted: sodium 0.088 M. In short, it runs like this: (§1)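 On a sequenced MiSeq flow cell, library hairpins with annealed Cy3 and quencher oligos were imaged for Cy3 fluorescence in 2.5 °C steps up to 60 °C, in 50 mM Na-HEPES pH 8.0, 25 mM NaCl. Normalisation used pre-quench Cy3 and control constructs. Bootstrapped two-state fits gave melting temperature and folding enthalpy, combined by inverse variance across four replicates and with fitted temperatures raised by 9.35 °C to match UV melts.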

Series [2] is described as follows: folding enthalpy; higher = less favourable; fluorescence melt of hairpins on a sequencing array, two-state fit. As to conditions: sodium 0.088 M. In short, it runs like this:
as §1

Take GTCGCCGCGAAAGCGGAC (((..(((....)))))): the Tm in series [1] worked out at 32.8 °C. The folding enthalpy in series [2] was -6.08 kcal/mol.
Taken in the same sequence, the figures for GTCGCGCGAAAGCGAGAC (((.(((....))).))) were 68.2 °C and -25.4 kcal/mol.
The corresponding values for GTCGCGGGAAACCGCAAC ((.((((....)))).)) are 44.1 °C and -13.3 kcal/mol.
In the case of GTCGCGGGAAACCGTGAC (((.(((....))).))), the Tm in series [1] was 59.8 °C. Also, the folding enthalpy in series [2] was -35.2 kcal/mol.
The corresponding values for GTCGCGGGAAACTGCGAC (((((.(....).))))) are 65.3 °C and -41.2 kcal/mol.
The corresponding values for GTCGCGGGAAACTGCGGC (.(((.(....).))).) are 54.7 °C and -27.1 kcal/mol.
The corresponding values for GTCGCTCCGAAAGGAGAC (((..(((....)))))) are 34.9 °C and -10.5 kcal/mol.
In the case of GTCGCTCGAAAGAGGAC (((.(((....)))))), the Tm in series [1] amounted to 45.4 °C. The folding enthalpy in series [2] was -18.1 kcal/mol.
The corresponding values for GTCGCTCGAAAGAGTGAC (((.(((....))).))) are 62.6 °C and -43.3 kcal/mol.
Taken in the same sequence, the figures for GTCGCTGCGAAAGCAGAC (((..(((....)))))) were 38.5 °C and -10 kcal/mol.
Taken in the same sequence, the figures for GTCGCTGGAAACAGTGGC (.(.(((....))).).) were 45.4 °C and -27.8 kcal/mol.
As to GTCGGACGAAAGTCGGAC (((.(((....))).))), the Tm in series [1] was 58.5 °C. In addition, the folding enthalpy in series [2] was -32.3 kcal/mol.
Taken in the same sequence, the figures for GTCGGACGAAAGTCTGAC (((.(((....))).))) were 61.5 °C and -40.9 kcal/mol.
Turning to GTCGGAGGAAACCCCGAC (((((.(....).))))), the Tm in series [1] turned out to be 53.8 °C. In series [2], the folding enthalpy was -33.3 kcal/mol.
The corresponding values for GTCGGCACGAAAGTGGAC (((..(((....)))))) are 34.7 °C and -12.3 kcal/mol.
The corresponding values for GTCGGCGAAAGCCACGAC ((((((....)))..))) are 56 °C and -14.4 kcal/mol.
The corresponding values for GTCGGCGAAAGCCCCGAC ((((((....)))..))) are 41.8 °C and -15.6 kcal/mol.
Turning to GTCGGCGAAAGCCGGAC ((((((....))).))), the Tm in series [1] came out at 61.1 °C. Besides, the folding enthalpy in series [2] is -12.4 kcal/mol.
The corresponding values for GTCGGCGAAAGCCGTGAC ((((((....)))..))) are 41.1 °C and -8.14 kcal/mol.
Taken in the same sequence, the figures for GTCGGTCCGAAAGGAGAC (((..(((....)))))) were 36 °C and -15 kcal/mol.
The corresponding values for GTCGGTGGAAACACCAAC ((.((((....)))).)) are 39.4 °C and -18.1 kcal/mol.
As to GTCGGTGGAAACACTGGC (.(.(((....))).).), the Tm in series [1] came to 42.8 °C. Moreover, the folding enthalpy in series [2] was -27.8 kcal/mol.
The corresponding values for GTCGGTGGAAACGCCGAC (((((.(....).))))) are 63.2 °C and -50 kcal/mol.
As for GTCGTACCGAAAGGTGAC (((..(((....)))))), the Tm in series [1] was 42.8 °C. For the same sequence, in series [2], the folding enthalpy is -18.6 kcal/mol.
Taken in the same sequence, the figures for GTCGTACGAAAGTAGAC (((.(((....)))))) were 52 °C and -32.4 kcal/mol.
In the case of GTCGTAGCGAAAGCTGAC (((..(((....)))))), the Tm in series [1] was 46.3 °C. In addition, the folding enthalpy in series [2] is -19.6 kcal/mol.
Taken in the same sequence, the figures for GTCGTAGGAAACTACAAC ((.((((....)))).)) were 30 °C and -21 kcal/mol.
Taken in the same sequence, the figures for GTCGTCGAAAGACATGAC ((((((....)))..))) were 38.5 °C and -17.4 kcal/mol.
As for GTCGTCGAAAGACCCGAC ((((((....)))..))), the Tm in series [1] was 31.3 °C. Besides, in series [2], the folding enthalpy was -14.5 kcal/mol.
The corresponding values for GTCGTCGAAAGACGCGAC ((((((....)))..))) are 55.7 °C and -12.5 kcal/mol.
Turning to GTCGTCGAAAGACGGAC ((((((....))).))), the Tm in series [1] is 56.2 °C. The folding enthalpy in series [2] was -13.6 kcal/mol.
The corresponding values for GTCGTCGGAAACGATGAC (((.(((....))).))) are 55.5 °C and -44.4 kcal/mol.
Taken in the same sequence, the figures for GTCGTCGGAAACGGTGAC (((..((....))..))) were 42.4 °C and -24 kcal/mol.
Taken in the same sequence, the figures for GTCGTGGGAAACTACGGC (.(((.(....).))).) were 44.7 °C and -25.6 kcal/mol.
Take GTCGTGTCGAAAGACGAC (((..(((....)))))): the Tm in series [1] worked out at 48.9 °C. Also, the folding enthalpy in series [2] is -19.9 kcal/mol.
Taken in the same sequence, the figures for GTCGTTGGAAACAATGGC (.(.(((....))).).) were 35 °C and -24.8 kcal/mol.
The corresponding values for GTCTAAGGAAACTCAGAC ((((.((....)).)))) are 26.6 °C and -11.5 kcal/mol.
Taken in the same sequence, the figures for GTCTACGAAAGTACTGAC ((((((....)))..))) were 28.9 °C and -10.8 kcal/mol.
With GTCTACGAAAGTAGAC ((((((....)))))), the Tm in series [1] amounted to 66.8 °C. The folding enthalpy in series [2] was -36.8 kcal/mol.
The corresponding values for GTCTAGTCGAAAGACGAC (((..(((....)))))) are 39.4 °C and -14.3 kcal/mol.
Taken in the same sequence, the figures for GTCTATCGAAAGATCGAC (((.(((....))).))) were 41.4 °C and -40.4 kcal/mol.
For the sequence GTCTATCGAAAGATGAC (((.(((....)))))), the Tm in series [1] came to 42 °C. For the same sequence, in series [2], the folding enthalpy is -27.1 kcal/mol.
Taken in the same sequence, the figures for GTCTATGGAAACACAGAC ((((.((....)).)))) were 31.6 °C and -21 kcal/mol.
Taken in the same sequence, the figures for GTCTCAACGAAAGTTGAC (((..(((....)))))) were 30.5 °C and -10.7 kcal/mol.
In the case of GTCTCAGAAATGAGAC ((((((....)))))), the Tm in series [1] was determined as 53.8 °C. The folding enthalpy in series [2] is -41.8 kcal/mol.
Taken in the same sequence, the figures for GTCTCAGGAAACCGAGAC (((((.(....).))))) were 45.7 °C and -30.8 kcal/mol.
Taken in the same sequence, the figures for GTCTCCCGAAAGGGGGAC (((.(((....))).))) were 65.9 °C and -32.4 kcal/mol.
The corresponding values for GTCTCCGAAAGGAGTGAC ((((((....)))..))) are 36 °C and -11.2 kcal/mol.
Consider GTCTCCGAAAGGATTGAC ((((((....)))..))), for which the Tm in series [1] stood at 35.5 °C. The folding enthalpy in series [2] was -20 kcal/mol.
The corresponding values for GTCTCGGCGAAAGCCGAC (((..(((....)))))) are 35.6 °C and -4.96 kcal/mol.
Taken in the same sequence, the figures for GTCTCGGGAAACCAAGAC ((((.((....)).)))) were 37.2 °C and -26.5 kcal/mol.
The corresponding values for GTCTCGTCGAAAGACGAC (((..(((....)))))) are 37 °C and -7.57 kcal/mol.
As for GTCTCTCGAAAGAGTGAC (((.(((....))).))), the Tm in series [1] stood at 49.7 °C. Moreover, in series [2], the folding enthalpy was -32.6 kcal/mol.
The corresponding values for GTCTCTGGAAACAGAGGC (.(((((....))))).) are 49.5 °C and -26.2 kcal/mol.
The corresponding values for GTCTGAGAAATCAGAC ((((((....)))))) are 52.4 °C and -37.5 kcal/mol.
